According to ChEMBL document CHEMBL1125585, “(Methoxyalkyl)thiazoles: a new series of potent, selective, and orally active 5-lipoxygenase inhibitors displaying high enantioselectivity” (J Med Chem, 1991):

Assays:
[1] = target: T1, Polyunsaturated fatty acid 5-lipoxygenase (Homo sapiens, UniProt P09917); experiment: Inhibition of 5-lipoxygenase in human whole blood.; type: tissue-based
T1 sequence (P09917 whole entry): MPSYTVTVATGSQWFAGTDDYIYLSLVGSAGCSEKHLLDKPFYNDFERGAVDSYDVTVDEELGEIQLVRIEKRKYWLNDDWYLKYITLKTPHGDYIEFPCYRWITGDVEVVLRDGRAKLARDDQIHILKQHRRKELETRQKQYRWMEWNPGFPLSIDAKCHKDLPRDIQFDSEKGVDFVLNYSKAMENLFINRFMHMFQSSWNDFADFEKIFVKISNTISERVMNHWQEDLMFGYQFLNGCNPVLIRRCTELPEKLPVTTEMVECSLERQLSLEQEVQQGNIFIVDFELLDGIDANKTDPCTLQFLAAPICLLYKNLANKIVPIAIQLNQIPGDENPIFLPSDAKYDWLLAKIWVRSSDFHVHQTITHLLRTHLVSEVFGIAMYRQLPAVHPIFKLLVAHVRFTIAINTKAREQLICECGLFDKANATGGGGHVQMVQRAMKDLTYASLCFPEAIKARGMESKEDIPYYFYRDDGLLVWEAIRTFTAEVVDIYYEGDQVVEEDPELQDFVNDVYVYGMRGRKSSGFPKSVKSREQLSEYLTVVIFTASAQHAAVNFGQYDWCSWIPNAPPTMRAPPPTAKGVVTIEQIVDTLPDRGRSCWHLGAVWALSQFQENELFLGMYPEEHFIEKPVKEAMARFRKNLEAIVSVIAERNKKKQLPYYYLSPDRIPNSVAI
How it was run: (§1)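 Eicosanoid (LTB4, PGE2, TXB2) generation measured in vitro in heparinised rat or human whole blood; IC50s given ± SE with the number of determinations.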

[2] = target: T2, Polyunsaturated fatty acid 5-lipoxygenase (Mus musculus, UniProt P48999); experiment: Inhibition of 5-lipoxygenase in mouse macrophages.
T2 sequence (P48999 whole entry): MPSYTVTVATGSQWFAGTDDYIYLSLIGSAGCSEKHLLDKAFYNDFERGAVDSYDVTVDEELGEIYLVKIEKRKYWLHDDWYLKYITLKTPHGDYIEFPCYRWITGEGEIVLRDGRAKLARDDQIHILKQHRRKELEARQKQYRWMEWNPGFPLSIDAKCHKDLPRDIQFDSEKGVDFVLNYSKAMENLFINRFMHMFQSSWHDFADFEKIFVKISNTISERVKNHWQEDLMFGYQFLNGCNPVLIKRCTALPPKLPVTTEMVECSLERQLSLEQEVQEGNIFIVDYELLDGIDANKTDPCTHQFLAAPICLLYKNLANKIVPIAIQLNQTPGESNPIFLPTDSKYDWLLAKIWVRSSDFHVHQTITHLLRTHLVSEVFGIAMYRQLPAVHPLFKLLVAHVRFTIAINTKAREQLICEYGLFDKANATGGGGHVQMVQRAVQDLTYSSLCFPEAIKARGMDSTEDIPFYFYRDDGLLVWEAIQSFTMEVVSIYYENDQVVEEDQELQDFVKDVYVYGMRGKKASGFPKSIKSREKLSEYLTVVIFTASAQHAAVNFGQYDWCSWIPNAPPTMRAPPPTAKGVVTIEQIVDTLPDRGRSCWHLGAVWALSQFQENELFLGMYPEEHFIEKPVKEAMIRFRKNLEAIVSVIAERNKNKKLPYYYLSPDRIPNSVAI
How it was run: (§2)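 LTC4 and PGE2 synthesis measured in plasma-free cultures of murine peritoneal macrophages.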

[3] = target: T3, Polyunsaturated fatty acid 5-lipoxygenase (Rattus norvegicus, UniProt P12527); experiment: Compound was tested for the inhibition of 5-lipoxygenase (5-Lpo) in rat whole blood.; type: tissue-based; how it was run: as §1
T3 sequence (P12527 whole entry): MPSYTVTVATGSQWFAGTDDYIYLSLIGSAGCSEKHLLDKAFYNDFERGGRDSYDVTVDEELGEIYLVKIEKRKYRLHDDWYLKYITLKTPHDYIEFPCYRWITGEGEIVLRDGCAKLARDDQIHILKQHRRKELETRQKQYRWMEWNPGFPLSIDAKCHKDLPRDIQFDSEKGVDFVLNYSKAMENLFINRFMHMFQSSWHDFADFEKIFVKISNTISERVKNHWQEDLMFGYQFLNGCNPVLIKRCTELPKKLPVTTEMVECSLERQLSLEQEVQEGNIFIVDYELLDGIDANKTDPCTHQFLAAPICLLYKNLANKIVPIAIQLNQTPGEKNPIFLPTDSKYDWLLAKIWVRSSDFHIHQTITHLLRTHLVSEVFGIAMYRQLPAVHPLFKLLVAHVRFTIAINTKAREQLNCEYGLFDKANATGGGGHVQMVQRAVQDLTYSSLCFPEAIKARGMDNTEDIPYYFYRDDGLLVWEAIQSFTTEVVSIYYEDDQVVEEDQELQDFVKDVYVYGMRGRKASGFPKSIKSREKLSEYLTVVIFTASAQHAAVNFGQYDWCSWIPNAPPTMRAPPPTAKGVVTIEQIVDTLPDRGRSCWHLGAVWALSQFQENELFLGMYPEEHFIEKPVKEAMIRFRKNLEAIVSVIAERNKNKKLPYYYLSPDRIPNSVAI

[4] = target: T3, Polyunsaturated fatty acid 5-lipoxygenase; experiment: Compound was tested for the inhibition of 5-lipoxygenase (5-LPO) in rat basophilic leukemia (RBL) cells.; type: cell-based, RBL-1
How it was run: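 Cell-free 5-LPO activity was measured spectrophotometrically. The enzyme source was the high-speed supernatant of rat basophilic leukemia (RBL) cells.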

Rattus norvegicus [5] = organism: Rattus norvegicus; experiment: In vitro inhibition of TXB2 synthesis against rat whole blood.
Homo sapiens [6] = organism: Homo sapiens; experiment: In vitro inhibition of TXB2 synthesis in human whole blood.; type: functional; how it was run: as §1
Mus musculus [7] = organism: Mus musculus; experiment: In vitro inhibition of PGE-2 synthesis in plasma free mouse macrophages.; type: functional; how it was run: as §2
Mus musculus [8] = organism: Mus musculus; experiment: In vitro inhibition of LTC4 synthesis in plasma free mouse macrophages.; type: functional; how it was run: as §2
Homo sapiens [9] = organism: Homo sapiens; experiment: In vitro inhibition of LTB4 synthesis in human whole blood.; type: functional; how it was run: as §1
Rattus norvegicus [10] = organism: Rattus norvegicus; experiment: In vitro inhibition of LTB4 synthesis in rat whole blood.; type: functional; how it was run: as §1
Rattus norvegicus [11] = experiment: Compound was evaluated ex vivo for inhibition of LTB4 synthesis in rat on oral administration.; type: functional
How it was run: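 Rats dosed orally at 1 mL/kg with a suspension made by mixing 300 µL of compound in DMSO into 15 mL of 0.5% hydroxypropyl methyl cellulose with 0.1% polysorbate 80. Controls got the same volume of vehicle. After 1 h the animals were killed and bled, and LTB4 and TXB2 synthesis was measured in the blood ex vivo, n = 5 per point.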

Rattus norvegicus [12] = organism: Rattus norvegicus; experiment: In vitro inhibition of PGE-2 synthesis against rat whole blood.; type: functional; settings: in the assay text read “TXB2” for “PGE-2”; how it was run: as §1

Structure (SMILES)	IC50 [1] [nM]	IC50 [2] [nM]	further results
CCC(OC)(c1cccc(OCc2ccc3ccccc3c2)c1)c1cscn1 (configuration not stated)	600	–	–
COC1(c2nccs2)CCc2c(OCc3ccc4ccccc4c3)cccc21 (configuration not stated)	> 40000	–	–
CCCC(O)(c1cccc(OCc2ccc3ccccc3c2)c1)c1nccs1 (configuration not stated)	8800	80	–
CCC(O)(c1cccc(OCCCc2ccccc2)c1)c1nccs1 (configuration not stated)	11000	–	–
COC(c1cccc(OCc2ccc3ccccc3c2)c1)c1nccs1 (configuration not stated)	7000	300	IC50 [3]: 6000 nM
CCC(OC)(c1cccc(OCc2ccc(F)c(F)c2)c1)c1nccs1 (configuration not stated)	40000	800	–
CCC(OC)(c1ccc(OCc2ccc3ccccc3c2)cc1)c1nccs1 (configuration not stated)	~40000	–	–
CCC(OC)(c1cccc(OCc2ccc3ccccc3c2)c1)c1cncs1 (configuration not stated)	6300	–	–
CCC(OC)(c1cccc(OCc2cccc3ccccc23)c1)c1nccs1 (configuration not stated)	4800	–	–
COC1CCc2ccc(OCc3ccc4ccccc4c3)cc21 (configuration not stated)	> 40000	–	–
c1ccc2cc(COc3ccc4c(c3)C(c3nccs3)CC4)ccc2c1 (configuration not stated)	> 40000	–	–
Cc1cnc(C(O)c2cccc(OCc3ccc4ccccc4c3)c2)[nH]1 (configuration not stated)	–	–	IC50 [3]: > 30000 nM
CCC(O)(c1cccc(OCC#Cc2cccc(C)c2)c1)c1nccs1 (configuration not stated)	2500	–	–
Cc1cnc(C(C)(O)c2cccc(OCc3ccc4ccccc4c3)c2)s1 (configuration not stated)	~40000	–	–
CCC(OC)(c1cccc(OCc2ccc3ccccc3c2)c1)c1nc(C)cs1 (configuration not stated)	~40000	820	–
CCC(O)(c1cccc(OC/C=C/c2ccccc2)c1)c1nccs1 (configuration not stated)	800	6	–
COC(C)(c1cccc(OCc2ccc3ccccc3c2)c1)c1nccs1 (configuration not stated)	500	5	IC50 [3]: 800 nM
CCC(OC)(c1nccs1)c1ccccc1OCc1ccc2ccccc2c1 (configuration not stated)	> 40000	–	–
CCCCCCCCCCOc1cccc(C(O)c2nc(C)c[nH]2)c1 (configuration not stated)	–	–	IC50 [3]: > 30000 nM
CCC(O)(c1cccc(OCc2ccc(Cl)c(Cl)c2)c1)c1nccs1 (configuration not stated)	1100	–	–
CC(C)C(O)(c1cccc(OCc2ccc3ccccc3c2)c1)c1nccs1 (configuration not stated)	40000	1000	–
CCC(O)(c1cccc(OCC#Cc2ccccc2)c1)c1nccs1 (configuration not stated)	1000	30	–
OC(c1cccc(OCc2ccc3ccccc3c2)c1)c1nccs1 (configuration not stated)	–	–	IC50 [3]: 30000 nM
COC1(c2nccs2)CCc2ccc(OCc3ccc4ccccc4c3)cc21 (racemic)	700	14	IC50 [4]: 800 nM
COC1(c2nccs2)CCc2ccc(OCc3ccc4ccccc4c3)cc21 (single isomer, unassigned; (+))	500	< 30	IC50 [4]: 130 nM
COC1(c2nccs2)CCc2ccc(OCc3ccc4ccccc4c3)cc21 (single isomer, unassigned; (-))	> 40000	1500	IC50 [4]: > 20000 nM
COC(C)(c1cccc(OCc2ccc3ccccc3c2)c1)c1nccs1 (stereo in doubt; 2o)	~40000	2000	–
COC(C)(c1cccc(OCc2ccc3ccccc3c2)c1)c1nccs1 (stereo in doubt; 2p)	700	30	–
CC(c1cc2ccccc2s1)N(O)C(N)=O (configuration not stated) [ZILEUTON]	–	–	IC50 (Rattus norvegicus [5]): 25000 nM; IC50 (Homo sapiens [6]): 25000 nM; IC50 (Mus musculus [7]): 27000 nM; IC50 (Mus musculus [8]): 1200 nM; IC50 (Homo sapiens [9]): 2000 nM; IC50 (Rattus norvegicus [10]): 2000 nM; ED50 (Rattus norvegicus [11]): 5 mg/kg
CCC(OC)(c1cccc(OCc2ccc3ccccc3c2)c1)c1nccs1 (configuration not stated) [ZM-211965]	–	8	IC50 (Rattus norvegicus [12]): > 100000 nM; IC50 (Homo sapiens [6]): > 100000 nM; IC50 (Mus musculus [7]): > 50000 nM; IC50 [3]: 500 nM; IC50 (Mus musculus [8]): 8 nM; IC50 (Homo sapiens [9]): 400 nM; IC50 (Rattus norvegicus [10]): 500 nM; ED50 (Rattus norvegicus [11]): 10 mg/kg
